From ChEMBL document CHEMBL1134988, “Prodrugs of 4'-demethyl-4-deoxypodophyllotoxin: synthesis and evaluation of the antitumor activity” (2002)
Calls of active or inactive are those of the source. The calls are words filed in the database; no cut-off is given here.

What was measured:
[1] = test system: A549; test: In vitro cytotoxicity against A549 (human lung carcinoma) cell line.; assay type: functional; conditions: read-out: ED50 (the source's name)
[2] = test system: Mus musculus; test: Antitumor activity against Lewis lung carcinoma (LLC) cells transplanted s.c. into the auxiliary region of the BDF1 mice at a formulable dose of 0.06 mmol/kg/day; Not active; assay type: functional, organism-based
How it was run: (§1)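 LLC cells implanted sc in the axillary region of BDF1 mice. Dosing began 24 h later: ip injection on days 1, 5 and 9 in 5% DMSO/15% Cremophore in saline. Tumour length and width measured on day 17, with TV = L×W²/2. IR (%) = (mean control TV − mean treated TV)/mean control TV × 100.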

[3] = test system: MCF7; test: In vitro cytotoxicity against MCF-7 (human breast carcinoma) cell line.; assay type: functional; conditions: read-out: ED50 (the source's name)
[4] = test system: SK-MEL-2; test: In vitro cytotoxicity against SK-MEL-2 (human melanoma) cell line.; assay type: functional; conditions: read-out: ED50 (the source's name)
[5] = test system: Mus musculus; test: Antitumor activity against Lewis lung carcinoma (LLC) cells transplanted s.c. into the auxiliary region of the BDF1 mice at a maximum tolerated dose of 0.06 mmol/kg/day; assay type: functional
How it was run: (§2)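 BDF1 mice carried sc LLC grafts in the axillary region. Starting 24 h after implantation, doses were given ip on days 1, 5 and 9. Tumour length and width were measured on day 17 and TV = L×W²/2. Inhibition rate (%) was the reduction in mean TV relative to the control group.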

[6] = test system: Mus musculus; test: Antitumor activity against Lewis lung carcinoma (LLC) cells transplanted s.c. into the auxiliary region of the BDF1 mice at a formulable dose of 0.06 mmol/kg/day; assay type: functional; how it was run: as §1
[7] = test system: Mus musculus; test: Antitumor activity against Lewis lung carcinoma (LLC) cells transplanted s.c. into the auxiliary region of the BDF1 mice at a maximum tolerated dose of 0.3 mmol/kg/day; assay type: functional; how it was run: as §2
[8] = test system: Mus musculus; test: Antitumor activity against Lewis lung carcinoma (LLC) cells transplanted s.c. into the auxiliary region of the BDF1 mice at a maximum tolerated dose of 0.36 mmol/kg/day; assay type: functional; how it was run: as §2
[9] = test system: Mus musculus; test: Antitumor activity against Lewis lung carcinoma (LLC) cells transplanted s.c. into the auxiliary region of the BDF1 mice at a maximum tolerated dose of 0.42 mmol/kg/day; assay type: functional; how it was run: as §2

SMILES	EC50 [1]	Inhibition rate [2]	EC50 [3]	EC50 [4]	Inhibition rate [5]	Inhibition rate [6]	Inhibition rate [7]	Inhibition rate [8]	Inhibition rate [9]
CCNC(=O)Oc1c(OC)cc([C@@H]2c3cc4c(cc3C[C@H]3COC(=O)[C@@H]32)OCO4)cc1OC	132 nM	inactive	142 nM	143 nM					
COc1cc([C@@H]2c3cc4c(cc3C[C@H]3COC(=O)[C@@H]32)OCO4)cc(OC)c1OC(=O)CCCCCN	89 nM		72 nM	77 nM	89%				
COc1ccc(NC(=O)Oc2c(OC)cc([C@@H]3c4cc5c(cc4C[C@H]4COC(=O)[C@@H]43)OCO5)cc2OC)cc1	96 nM	inactive	93 nM	89 nM					
COc1cc([C@@H]2c3cc4c(cc3C[C@H]3COC(=O)[C@@H]32)OCO4)cc(OC)c1OC(=O)NC(C)C	153 nM	inactive	166 nM	165 nM					
COc1cc([C@@H]2c3cc4c(cc3C[C@H]3COC(=O)[C@@H]32)OCO4)cc(OC)c1OC [DESOXYPODOPHYLLOTOXIN]	23 nM		11 nM	14 nM		59%			
COc1cc([C@@H]2c3cc4c(cc3C[C@H]3COC(=O)[C@@H]32)OCO4)cc(OC)c1OC(=O)NC1CCCCC1	163 nM	inactive	197 nM	152 nM					
COc1cc([C@@H]2c3cc4c(cc3C[C@H]3COC(=O)[C@@H]32)OCO4)cc(OC)c1OCc1ccc(N)cc1	114 nM		99 nM	152 nM			80%		
COc1cc([C@@H]2c3cc4c(cc3C[C@H]3COC(=O)[C@@H]32)OCO4)cc(OC)c1OC(=O)OCCCl	92 nM		88 nM	72 nM					
COc1cc([C@@H]2c3cc4c(cc3C[C@H]3COC(=O)[C@@H]32)OCO4)cc(OC)c1OC(=O)CCCN	92 nM		89 nM	91 nM				85%	
COc1cc([C@@H]2c3cc4c(cc3C[C@H]3COC(=O)[C@@H]32)OCO4)cc(OC)c1O [4'-DEMETHYLDEOXYPODOPHYLLOTOXIN]	15 nM		18 nM	12 nM		13%			
COc1cc([C@@H]2c3cc4c(cc3C[C@H]3COC(=O)[C@@H]32)OCO4)cc(OC)c1OC(=O)CN	12 nM		31 nM	34 nM			33%		
COc1cc([C@@H]2c3cc4c(cc3C[C@H]3COC(=O)[C@@H]32)OCO4)cc(OC)c1OC(=O)CCCCCCCN	74 nM		69 nM	61 nM					80%
COc1cc([C@@H]2c3cc4c(cc3C[C@H]3COC(=O)[C@@H]32)OCO4)cc(OC)c1OC(=O)NCCO	62 nM		46 nM	59 nM		95%			
COc1cc([C@@H]2c3cc4c(cc3[C@@H](O[C@@H]3O[C@@H]5CO[C@@H](C)O[C@H]5[C@H](O)[C@H]3O)[C@H]3COC(=O)[C@H]23)OCO4)cc(OC)c1O [ETOPOSIDE]	1900 nM					78%			
COc1cc([C@@H]2c3cc4c(cc3C[C@H]3COC(=O)[C@@H]32)OCO4)cc(OC)c1OC(=O)[C@H](C)N	22 nM		11 nM	9 nM			41%		
COc1cc([C@@H]2c3cc4c(cc3C[C@H]3COC(=O)[C@@H]32)OCO4)cc(OC)c1OC(=O)[C@@H](N)Cc1ccccc1	87 nM		72 nM	59 nM				80%	
COc1cc([C@@H]2c3cc4c(cc3C[C@H]3COC(=O)[C@@H]32)OCO4)cc(OC)c1OC(=O)Nc1ccc(F)cc1	86 nM		76 nM	78 nM		69%			
COc1cc([C@@H]2c3cc4c(cc3C[C@H]3COC(=O)[C@@H]32)OCO4)cc(OC)c1OC(=O)CCN	97 nM		83 nM	79 nM			85%		
